Source: ChEMBL document CHEMBL1138950, “Benzimidazole derivatives bearing substituted biphenyls as hepatitis C virus NS5B RNA-dependent RNA polymerase inhibitors: structure-activity relationship studies and identification of a potent and highly selective inhibitor JTK-109” (J Med Chem, 2006)

Key:
[1] = test system: Hepatitis C virus; test: Inhibition of HCV subgenomic RNA replication in Huh5-2 cells at 10 uM after 48 hrs by replicon assay; assay type: functional, Hepacivirus hominis; settings: Huh-5-2, 48 h
[2] = biological target: RNA-directed RNA polymerase (Hepacivirus hominis, UniProt O39930); test: Inhibition of HCV 1b BK six His-tagged C-terminal truncated 544 amino acid NS5B RNA dependent RNA polymerase; set-up: species or system Hepatitis C virus subtype 1b
Procedure, shortened: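 HCV genotype 1b (BK) NS5B lacking 47 C-terminal residues, His6-tagged, E. coli-expressed; 7 nM enzyme with 5 µg HCV 3′X RNA template-primer, 50 µM each ATP/GTP/CTP, 2 µM UTP plus [3H]-UTP; pH 7.5 Tris, 5 mM MgCl2. Compounds in DMSO (5% final). 60 min at 25 °C; TCA-precipitable radioactivity read. Triplicate, mean of three experiments.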

[3] = test system: Hepatitis C virus; test: Inhibition of HCV subgenomic RNA replication in Huh5-2 cells after 48 hrs by replicon assay; assay type: functional, organism-based, Hepacivirus hominis; settings: Huh-5-2, 48 h
Procedure, shortened: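 Huh-5-2 cells (Huh-7-derived, genotype 1b subgenomic replicon with luciferase reporter) seeded at 5 × 10^3 per well in DMEM with 10% FBS, 37 °C, 5% CO2; compounds added next day, 48 h exposure; luciferase activity read. EC50 is the concentration reducing replication by 50%. Triplicate, mean of three experiments.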

[4] = test system: Huh-5-2; test: Viability of Huh5-2 cells by MTT assay; assay type: functional; settings: Homo sapiens
[5] = Therapeutic index, CC50 for viability of Huh5-2 cells/EC50 for inhibition of HCV subgenomic RNA replication; assay type: cell-based, Huh-5-2; settings: human, read-out: Ratio CC50/EC50
[6] = Plasma concentration in rat at 30 mg/kg, po after 1 hr; assay type: ADME, organism-based; set-up: dose 30 mg/kg, route oral
Procedure, shortened: (§1)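 Rats dosed orally at 30 mg/kg; plasma sampled at 1 and 2 h; n = 2 or 3.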

[7] = Plasma concentration in rat at 30 mg/kg, po after 2 hrs; assay type: ADME, organism-based; set-up: dose 30 mg/kg, route oral; procedure, shortened: as §1
[8] = Distribution coefficient, log D at pH 7.2; assay type: physicochemical; settings: octanol/water
[9] = Apparent permeability in Caco-2 cells; assay type: ADME, cell-based; settings: human

Sequence of RNA-directed RNA polymerase (O39930 whole entry, the tested form may be a part): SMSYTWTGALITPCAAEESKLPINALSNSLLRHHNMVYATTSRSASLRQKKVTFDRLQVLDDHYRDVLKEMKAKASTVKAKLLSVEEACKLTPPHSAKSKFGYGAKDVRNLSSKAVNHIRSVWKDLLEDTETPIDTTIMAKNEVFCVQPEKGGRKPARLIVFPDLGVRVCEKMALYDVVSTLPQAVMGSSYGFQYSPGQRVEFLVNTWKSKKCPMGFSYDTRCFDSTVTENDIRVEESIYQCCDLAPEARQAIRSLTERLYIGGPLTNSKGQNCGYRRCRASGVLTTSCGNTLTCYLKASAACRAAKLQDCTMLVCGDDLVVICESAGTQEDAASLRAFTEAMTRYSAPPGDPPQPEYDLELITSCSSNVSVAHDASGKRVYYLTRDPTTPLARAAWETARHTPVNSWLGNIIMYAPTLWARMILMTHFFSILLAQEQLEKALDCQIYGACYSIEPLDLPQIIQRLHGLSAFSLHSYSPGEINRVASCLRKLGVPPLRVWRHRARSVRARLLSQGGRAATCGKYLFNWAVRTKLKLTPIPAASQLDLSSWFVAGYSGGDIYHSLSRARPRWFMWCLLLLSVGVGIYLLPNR

Structure (SMILES)	inhibition at 10 µM [1]	IC50 [2]	EC50 [3]	CC50 [4]	selectivity ratio [5]	concentration at 1 h [6]	concentration at 2 h [7]	logD [8]	Papp [9]
Cc1nc(COc2ccc(-c3nc4cc(C(=O)O)ccc4n3C3CCCCC3)cc2)c(-c2ccc(Cl)cc2)o1	30%	580 nM	> 10000 nM	39000 nM					
CN(C)C(=O)c1ccc(-c2ccc(Cl)cc2)c(COc2ccc(-c3nc4cc(C(=O)O)ccc4n3C3CCCCC3)c(F)c2)c1		12 nM	160 nM	26000 nM	163	1600 nM	1800 nM		
O=C(O)c1ccc(-c2ccc(Cl)cc2COc2ccc(-c3nc4cc(C(=O)O)ccc4n3C3CCCCC3)cc2)cc1		58 nM	> 10000 nM	> 50000 nM				3.26	23.4 ×10⁻⁶ cm/s
CC(C)C(=O)N(C)c1ccc(-c2ccc(Cl)cc2)c(COc2ccc(-c3nc4cc(C(=O)O)ccc4n3C3CCCCC3)c(F)c2)c1		32 nM	350 nM	22000 nM	63	1900 nM	1100 nM		
